“And” between values parts separate entries of the source, which are not always exact repeats. Equal entries are not always repeated.
Tested on: Fibroblast
Experiment: Multiplex assay against human fibroblast
Assay type: toxicity, cell-based
How it was run: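 Phenotypes for tubulin, mitochondrial mass and membrane permeability are expressed as per cents of healthy-nucleus cells. Cells were stained live at seeding with Hoechst33342, BioTracker Green Microtubule Cytoskeleton Dye, MitoTracker Red and Annexin V Alexa Fluor 680, then imaged after compound addition on a CQ1 microscope at 37°C and 5% CO2. Machine-learning gating in CellPathfinder separated Hoechst high-intensity objects from normal cells, divided normal cells by nuclear state (healthy, pyknosed, fragmented) and divided pyknosed cells into mitotic or apoptotic.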

[1] = 12 h, 1 µM, compound concentration 1 uM
[2] = 12 h, 10 µM, compound concentration 10 uM
[3] = 24 h, 1 µM, compound concentration 1 uM
[4] = 24 h, 10 µM, compound concentration 10 uM
[5] = 48 h, 1 µM, compound concentration 1 uM
[6] = 48 h, 10 µM, compound concentration 10 uM

SMILES: Cc1cnc(-c2cc(N3CCN(C(=O)CCS(C)(=O)=O)CC3)ncc2Cl)c(C)c1
- Population Apoptotic (%) [1]: 36% and 31%
- Population Fragmented Nuclei (%) [1]: 9% and 22%
- Population Healthy Nuclei (%) [1]: 71% and 36%
- Population Hoechst High Intensity Objects (%) [1]: 1% and 9%
- Population Membrane Permeable-Phenotype (%) [1]: 0% and 7%
- Population Mitochondria Different-Phenotype (%) [1]: 7% and 10%
- Population Mitotic Cells (%) [1]: 63% and 68%
- Population Normal (%) [1]: 98% and 90%
- Population Pyknosed Nuclei (%) [1]: 19% and 41%
- Population Tubulin-Different-Phenotype (%) [1]: 20% and 50%
- Total Cell Count [1]: 99 and 85
- Population Apoptotic (%) [2]: 40% and 26%
- Population Fragmented Nuclei (%) [2]: 13% and 21%
- Population Healthy Nuclei (%) [2]: 71% and 63%
- Population Hoechst High Intensity Objects (%) [2]: 4% and 1%
- Population Membrane Permeable-Phenotype (%) [2]: 1%
- Population Mitochondria Different-Phenotype (%) [2]: 2%
- Population Mitotic Cells (%) [2]: 60% and 73%
- Population Normal (%) [2]: 95% and 98%
- Population Pyknosed Nuclei (%) [2]: 14% and 15%
- Population Tubulin-Different-Phenotype (%) [2]: 24% and 37%
- Total Cell Count [2]: 142 and 121
- Population Apoptotic (%) [3]: 54% and 47%
- Population Healthy Nuclei (%) [3]: 76% and 38%
- Population Hoechst High Intensity Objects (%) [3]: 6% and 10%
- Population Membrane Permeable-Phenotype (%) [3]: 2% and 3%
- Population Mitochondria Different-Phenotype (%) [3]: 4% and 0%
- Population Mitotic Cells (%) [3]: 45% and 52%
- Population Normal (%) [3]: 93% and 89%
- Population Pyknosed Nuclei (%) [3]: 12% and 25%
- Population Tubulin-Different-Phenotype (%) [3]: 30% and 61%
- Total Cell Count [3]: 97 and 91
- Population Apoptotic (%) [4]: 46% and 42%
- Population Fragmented Nuclei (%) [4]: 10% and 19%
- Population Healthy Nuclei (%) [4]: 79% and 67%
- Population Hoechst High Intensity Objects (%) [4]: 0% and 4%
- Population Membrane Permeable-Phenotype (%) [4]: 2%
- Population Mitochondria Different-Phenotype (%) [4]: 6% and 9%
- Population Mitotic Cells (%) [4]: 53% and 57%
- Population Normal (%) [4]: 99% and 95%
- Population Pyknosed Nuclei (%) [4]: 9% and 12%
- Population Tubulin-Different-Phenotype (%) [4]: 28% and 38%
- Total Cell Count [4]: 135 and 116
- Population Apoptotic (%) [5]: 69% and 36%
- Population Fragmented Nuclei (%) [5]: 19% and 40%
- Population Healthy Nuclei (%) [5]: 58% and 47%
- Population Hoechst High Intensity Objects (%) [5]: 2% and 5%
- Population Membrane Permeable-Phenotype (%) [5]: 0% and 12%
- Population Mitochondria Different-Phenotype (%) [5]: 1% and 9%
- Population Mitotic Cells (%) [5]: 30% and 63%
- Population Normal (%) [5]: 97% and 94%
- Population Pyknosed Nuclei (%) [5]: 21% and 12%
- Population Tubulin-Different-Phenotype (%) [5]: 33% and 70%
- Total Cell Count [5]: 109 and 92
- Population Apoptotic (%) [6]: 50% and 75%
- Population Fragmented Nuclei (%) [6]: 21% and 29%
- Population Healthy Nuclei (%) [6]: 69% and 61%
- Population Hoechst High Intensity Objects (%) [6]: 2% and 3%
- Population Membrane Permeable-Phenotype (%) [6]: 0% and 2%
- Population Mitochondria Different-Phenotype (%) [6]: 7% and 5%
- Population Mitotic Cells (%) [6]: 50% and 25%
- Population Normal (%) [6]: 97% and 96%
- Population Pyknosed Nuclei (%) [6]: 8% and 9%
- Population Tubulin-Different-Phenotype (%) [6]: 33%
- Total Cell Count [6]: 141 and 131

SMILES: Cc1ccccc1C(=O)Nc1ccc(C(=O)N2CCCC(N(C)C)c3ccccc32)cc1.Cl (stereo not drawn)
- Population Apoptotic (%) [1]: 52% and 36%
- Population Fragmented Nuclei (%) [1]: 16% and 22%
- Population Healthy Nuclei (%) [1]: 71% and 55%
- Population Hoechst High Intensity Objects (%) [1]: 0% and 1%
- Population Membrane Permeable-Phenotype (%) [1]: 0% and 10%
- Population Mitochondria Different-Phenotype (%) [1]: 5% and 3%
- Population Mitotic Cells (%) [1]: 47% and 63%
- Population Normal (%) [1]: 100% and 98%
- Population Pyknosed Nuclei (%) [1]: 12% and 21%
- Population Tubulin-Different-Phenotype (%) [1]: 31% and 45%
- Total Cell Count [1]: 167 and 155
- Population Apoptotic (%) [2]: 58% and 45%
- Population Fragmented Nuclei (%) [2]: 26% and 29%
- Population Healthy Nuclei (%) [2]: 50% and 47%
- Population Hoechst High Intensity Objects (%) [2]: 1% and 4%
- Population Membrane Permeable-Phenotype (%) [2]: 1% and 4%
- Population Mitochondria Different-Phenotype (%) [2]: 12%
- Population Mitotic Cells (%) [2]: 41% and 54%
- Population Normal (%) [2]: 98% and 95%
- Population Pyknosed Nuclei (%) [2]: 22% and 23%
- Population Tubulin-Different-Phenotype (%) [2]: 70% and 61%
- Total Cell Count [2]: 108 and 109
- Population Apoptotic (%) [3]: 38% and 43%
- Population Fragmented Nuclei (%) [3]: 15% and 28%
- Population Healthy Nuclei (%) [3]: 76% and 49%
- Population Hoechst High Intensity Objects (%) [3]: 1% and 5%
- Population Membrane Permeable-Phenotype (%) [3]: 0% and 8%
- Population Mitochondria Different-Phenotype (%) [3]: 8% and 2%
- Population Mitotic Cells (%) [3]: 61% and 56%
- Population Normal (%) [3]: 98% and 94%
- Population Pyknosed Nuclei (%) [3]: 8% and 21%
- Population Tubulin-Different-Phenotype (%) [3]: 30% and 50%
- Total Cell Count [3]: 160 and 157
- Population Apoptotic (%) [4]: 58% and 57%
- Population Fragmented Nuclei (%) [4]: 30% and 37%
- Population Healthy Nuclei (%) [4]: 58% and 42%
- Population Hoechst High Intensity Objects (%) [4]: 1% and 4%
- Population Membrane Permeable-Phenotype (%) [4]: 0% and 9%
- Population Mitochondria Different-Phenotype (%) [4]: 12% and 11%
- Population Mitotic Cells (%) [4]: 41% and 42%
- Population Normal (%) [4]: 98% and 95%
- Population Pyknosed Nuclei (%) [4]: 11% and 20%
- Population Tubulin-Different-Phenotype (%) [4]: 68% and 72%
- Total Cell Count [4]: 111 and 107
- Population Apoptotic (%) [5]: 33% and 53%
- Population Fragmented Nuclei (%) [5]: 13% and 32%
- Population Healthy Nuclei (%) [5]: 79% and 50%
- Population Hoechst High Intensity Objects (%) [5]: 3%
- Population Membrane Permeable-Phenotype (%) [5]: 0% and 8%
- Population Mitochondria Different-Phenotype (%) [5]: 4% and 5%
- Population Mitotic Cells (%) [5]: 66% and 46%
- Population Normal (%) [5]: 96%
- Population Pyknosed Nuclei (%) [5]: 7% and 17%
- Population Tubulin-Different-Phenotype (%) [5]: 28% and 54%
- Total Cell Count [5]: 158 and 155
- Population Apoptotic (%) [6]: 91% and 73%
- Population Fragmented Nuclei (%) [6]: 24% and 43%
- Population Healthy Nuclei (%) [6]: 60% and 43%
- Population Hoechst High Intensity Objects (%) [6]: 7% and 3%
- Population Membrane Permeable-Phenotype (%) [6]: 0% and 8%
- Population Mitochondria Different-Phenotype (%) [6]: 12% and 14%
- Population Normal (%) [6]: 92% and 96%
- Population Pyknosed Nuclei (%) [6]: 14% and 13%
- Population Tubulin-Different-Phenotype (%) [6]: 51% and 70%
- Total Cell Count [6]: 88 and 113

SMILES: Cc1nc2ccc(Oc3ccc(F)cc3)cc2c(=O)n1C[C@H]1CCCN(C(C)C)C1.Cl
- Population Apoptotic (%) [1]: 34% and 44%
- Population Fragmented Nuclei (%) [1]: 19% and 24%
- Population Healthy Nuclei (%) [1]: 67% and 47%
- Population Hoechst High Intensity Objects (%) [1]: 5% and 9%
- Population Mitochondria Different-Phenotype (%) [1]: 4% and 8%
- Population Mitotic Cells (%) [1]: 65% and 55%
- Population Normal (%) [1]: 94% and 90%
- Population Pyknosed Nuclei (%) [1]: 13% and 29%
- Population Tubulin-Different-Phenotype (%) [1]: 31% and 70%
- Total Cell Count [1]: 184 and 111
- Population Apoptotic (%) [2]: 53% and 61%
- Population Fragmented Nuclei (%) [2]: 19% and 36%
- Population Healthy Nuclei (%) [2]: 61% and 44%
- Population Hoechst High Intensity Objects (%) [2]: 4% and 3%
- Population Membrane Permeable-Phenotype (%) [2]: 1% and 5%
- Population Mitochondria Different-Phenotype (%) [2]: 22% and 25%
- Population Mitotic Cells (%) [2]: 46% and 38%
- Population Normal (%) [2]: 95% and 96%
- Population Pyknosed Nuclei (%) [2]: 19%
- Population Tubulin-Different-Phenotype (%) [2]: 88% and 80%
- Total Cell Count [2]: 241 and 205
- Population Apoptotic (%) [3]: 66% and 38%
- Population Fragmented Nuclei (%) [3]: 17% and 29%
- Population Healthy Nuclei (%) [3]: 68% and 50%
- Population Hoechst High Intensity Objects (%) [3]: 3% and 7%
- Population Mitochondria Different-Phenotype (%) [3]: 6% and 17%
- Population Mitotic Cells (%) [3]: 33% and 61%
- Population Normal (%) [3]: 96% and 92%
- Population Pyknosed Nuclei (%) [3]: 13% and 20%
- Population Tubulin-Different-Phenotype (%) [3]: 30% and 73%
- Total Cell Count [3]: 186 and 112
- Population Apoptotic (%) [4]: 67% and 54%
- Population Fragmented Nuclei (%) [4]: 27% and 30%
- Population Healthy Nuclei (%) [4]: 58% and 52%
- Population Hoechst High Intensity Objects (%) [4]: 3% and 6%
- Population Membrane Permeable-Phenotype (%) [4]: 0% and 1%
- Population Mitochondria Different-Phenotype (%) [4]: 27% and 29%
- Population Mitotic Cells (%) [4]: 32% and 45%
- Population Normal (%) [4]: 96% and 93%
- Population Pyknosed Nuclei (%) [4]: 13% and 17%
- Population Tubulin-Different-Phenotype (%) [4]: 84% and 87%
- Total Cell Count [4]: 290 and 187
- Population Apoptotic (%) [5]: 66% and 42%
- Population Fragmented Nuclei (%) [5]: 25% and 36%
- Population Healthy Nuclei (%) [5]: 66% and 44%
- Population Hoechst High Intensity Objects (%) [5]: 3% and 5%
- Population Membrane Permeable-Phenotype (%) [5]: 0% and 6%
- Population Mitotic Cells (%) [5]: 33% and 57%
- Population Normal (%) [5]: 96% and 94%
- Population Pyknosed Nuclei (%) [5]: 8% and 19%
- Population Tubulin-Different-Phenotype (%) [5]: 33% and 68%
- Total Cell Count [5]: 184 and 105
- Population Apoptotic (%) [6]: 66% and 68%
- Population Fragmented Nuclei (%) [6]: 23% and 33%
- Population Healthy Nuclei (%) [6]: 65% and 53%
- Population Hoechst High Intensity Objects (%) [6]: 9% and 3%
- Population Membrane Permeable-Phenotype (%) [6]: 0% and 2%
- Population Mitochondria Different-Phenotype (%) [6]: 20% and 19%
- Population Mitotic Cells (%) [6]: 33% and 32%
- Population Normal (%) [6]: 90% and 96%
- Population Pyknosed Nuclei (%) [6]: 10% and 12%
- Population Tubulin-Different-Phenotype (%) [6]: 85%
- Total Cell Count [6]: 290 and 201

— ChEMBL document CHEMBL5724801, “EUbOPEN Chemogenomics Library - Multiplex” (2024)
